# Data as given in ChEMBL document CHEMBL5303300, “EUbOPEN Chemogenomics Library - Multiplex” (2023).
# Where “and” joins values, the source holds several entries; their conditions need not be identical. Identical values can stand only once.
# System: HEK-293T
# Assay: Multiplex assay against HEK293T
# Assay type: toxicity, cell-based
# Details: human, number of replicates 2
# Method in brief: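 Phenotypes for tubulin, mitochondrial mass and membrane permeability are expressed as per cents of healthy-nucleus cells. Cells were stained live at seeding with Hoechst33342, BioTracker Green Microtubule Cytoskeleton Dye, MitoTracker Red and Annexin V Alexa Fluor 680, then imaged after compound addition on a CQ1 microscope at 37°C and 5% CO2. Machine-learning gating in CellPathfinder separated Hoechst high-intensity objects from normal cells, divided normal cells by nuclear state (healthy, pyknosed, fragmented) and divided pyknosed cells into mitotic or apoptotic.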
# [1] = 12 h, 0 µM, compound concentration 0 uM
# [2] = 12 h, 1 µM, compound concentration 1 uM
# [3] = 24 h, 0 µM, compound concentration 0 uM
# [4] = 24 h, 1 µM, compound concentration 1 uM
# [5] = 48 h, 0 µM, compound concentration 0 uM
# [6] = 48 h, 1 µM, compound concentration 1 uM
# [7] = 12 h, 10 µM, compound concentration 10 uM
# [8] = 24 h, 10 µM, compound concentration 10 uM
# [9] = 48 h, 10 µM, compound concentration 10 uM
smiles,measurement,setting,value
COc1cc(C(N)=O)ccc1Nc1ncc2c(n1)N(CCC(C)C)[C@H](C)C(=O)N2C,Population Apoptotic (%),[1],47% and 52%
same,Population Fragmented Nuclei (%),[1],3% and 2%
same,Population Healthy Nuclei (%),[1],86% and 88%
same,Population Hoechst High Intensity Objects (%),[1],2%
same,Population Membrane Permeable-Phenotype (%),[1],4% and 10%
same,Population Mitochondria Different-Phenotype (%),[1],31% and 35%
same,Population Mitotic Cells (%),[1],52% and 47%
same,Population Normal (%),[1],97%
same,Population Pyknosed Nuclei (%),[1],10% and 9%
same,Population Tubulin-Different-Phenotype (%),[1],82% and 95%
same,Total Cell Count,[1],540 and 476
same,Population Apoptotic (%),[2],62% and 60%
same,Population Fragmented Nuclei (%),[2],1% and 4%
same,Population Healthy Nuclei (%),[2],73% and 75%
same,Population Hoechst High Intensity Objects (%),[2],8% and 7%
same,Population Membrane Permeable-Phenotype (%),[2],2%
same,Population Mitochondria Different-Phenotype (%),[2],38% and 28%
same,Population Mitotic Cells (%),[2],37% and 39%
same,Population Normal (%),[2],91% and 92%
same,Population Pyknosed Nuclei (%),[2],24% and 20%
same,Population Tubulin-Different-Phenotype (%),[2],64% and 58%
same,Total Cell Count,[2],432 and 456
same,Population Apoptotic (%),[3],67% and 50%
same,Population Fragmented Nuclei (%),[3],4% and 5%
same,Population Healthy Nuclei (%),[3],88%
same,Population Hoechst High Intensity Objects (%),[3],3% and 2%
same,Population Membrane Permeable-Phenotype (%),[3],1% and 2%
same,Population Mitochondria Different-Phenotype (%),[3],44% and 59%
same,Population Mitotic Cells (%),[3],32% and 50%
same,Population Normal (%),[3],96% and 97%
same,Population Pyknosed Nuclei (%),[3],6%
same,Population Tubulin-Different-Phenotype (%),[3],81% and 96%
same,Total Cell Count,[3],464 and 423
same,Population Apoptotic (%),[4],75% and 68%
same,Population Fragmented Nuclei (%),[4],5%
same,Population Healthy Nuclei (%),[4],69% and 76%
same,Population Hoechst High Intensity Objects (%),[4],8% and 6%
same,Population Membrane Permeable-Phenotype (%),[4],1%
same,Population Mitochondria Different-Phenotype (%),[4],34% and 32%
same,Population Mitotic Cells (%),[4],24% and 31%
same,Population Normal (%),[4],91% and 93%
same,Population Pyknosed Nuclei (%),[4],25% and 18%
same,Population Tubulin-Different-Phenotype (%),[4],38% and 35%
same,Total Cell Count,[4],461 and 420
same,Population Apoptotic (%),[5],72% and 75%
same,Population Fragmented Nuclei (%),[5],16% and 11%
same,Population Healthy Nuclei (%),[5],78% and 80%
same,Population Hoechst High Intensity Objects (%),[5],3%
same,Population Membrane Permeable-Phenotype (%),[5],1% and 3%
same,Population Mitochondria Different-Phenotype (%),[5],39% and 55%
same,Population Mitotic Cells (%),[5],28% and 24%
same,Population Normal (%),[5],96%
same,Population Pyknosed Nuclei (%),[5],5% and 7%
same,Population Tubulin-Different-Phenotype (%),[5],63% and 89%
same,Total Cell Count,[5],505 and 420
same,Population Apoptotic (%),[6],72% and 73%
same,Population Fragmented Nuclei (%),[6],8% and 11%
same,Population Healthy Nuclei (%),[6],72% and 76%
same,Population Hoechst High Intensity Objects (%),[6],5% and 4%
same,Population Membrane Permeable-Phenotype (%),[6],1%
same,Population Mitochondria Different-Phenotype (%),[6],14% and 17%
same,Population Mitotic Cells (%),[6],27% and 26%
same,Population Normal (%),[6],94% and 95%
same,Population Pyknosed Nuclei (%),[6],19% and 12%
same,Population Tubulin-Different-Phenotype (%),[6],24% and 20%
same,Total Cell Count,[6],520 and 517
c1ccc2c(-c3coc4cc(-c5ccc(N6CCNCC6)cc5)cnc34)ccnc2c1,Population Apoptotic (%),[2],49% and 54%
same,Population Healthy Nuclei (%),[2],84% and 87%
same,Population Mitotic Cells (%),[2],50% and 45%
same,Population Normal (%),[2],94%
same,Population Pyknosed Nuclei (%),[2],13% and 10%
same,Population Tubulin-Different-Phenotype (%),[2],46% and 49%
same,Total Cell Count,[2],595 and 552
same,Population Apoptotic (%),[7],75% and 58%
same,Population Healthy Nuclei (%),[7],32% and 33%
same,Population Mitotic Cells (%),[7],24% and 41%
same,Population Normal (%),[7],82% and 84%
same,Population Pyknosed Nuclei (%),[7],59%
same,Population Tubulin-Different-Phenotype (%),[7],86% and 81%
same,Total Cell Count,[7],394 and 507
same,Population Apoptotic (%),[4],36% and 45%
same,Population Healthy Nuclei (%),[4],88% and 87%
same,Population Mitotic Cells (%),[4],63% and 54%
same,Population Normal (%),[4],95% and 93%
same,Population Pyknosed Nuclei (%),[4],9%
same,Population Tubulin-Different-Phenotype (%),[4],34% and 40%
same,Total Cell Count,[4],920 and 770
same,Population Apoptotic (%),[8],85% and 72%
same,Population Healthy Nuclei (%),[8],19% and 24%
same,Population Mitotic Cells (%),[8],14% and 27%
same,Population Normal (%),[8],82% and 80%
same,Population Pyknosed Nuclei (%),[8],71% and 67%
same,Population Tubulin-Different-Phenotype (%),[8],89% and 87%
same,Total Cell Count,[8],387 and 484
same,Population Apoptotic (%),[6],13% and 18%
same,Population Healthy Nuclei (%),[6],90% and 89%
same,Population Mitotic Cells (%),[6],86% and 81%
same,Population Normal (%),[6],93% and 92%
same,Population Pyknosed Nuclei (%),[6],4% and 5%
same,Population Tubulin-Different-Phenotype (%),[6],18% and 22%
same,Total Cell Count,[6],1932 and 1615
same,Population Apoptotic (%),[9],90% and 79%
same,Population Healthy Nuclei (%),[9],11% and 23%
same,Population Mitotic Cells (%),[9],9% and 20%
same,Population Normal (%),[9],81% and 79%
same,Population Pyknosed Nuclei (%),[9],74% and 64%
same,Population Tubulin-Different-Phenotype (%),[9],86% and 91%
same,Total Cell Count,[9],372 and 450
CN(C)CCCNc1ccnc(Nc2cccc(Cl)c2)n1,Population Apoptotic (%),[2],33% and 44%
same,Population Fragmented Nuclei (%),[2],2% and 3%
same,Population Healthy Nuclei (%),[2],86% and 87%
same,Population Hoechst High Intensity Objects (%),[2],6% and 7%
same,Population Membrane Permeable-Phenotype (%),[2],5% and 4%
same,Population Mitochondria Different-Phenotype (%),[2],17% and 13%
same,Population Mitotic Cells (%),[2],66% and 55%
same,Population Normal (%),[2],93% and 92%
same,Population Pyknosed Nuclei (%),[2],10% and 8%
same,Population Tubulin-Different-Phenotype (%),[2],51% and 48%
same,Total Cell Count,[2],626 and 658
same,Population Apoptotic (%),[7],52% and 65%
same,Population Fragmented Nuclei (%),[7],4% and 3%
same,Population Healthy Nuclei (%),[7],87% and 88%
same,Population Hoechst High Intensity Objects (%),[7],10% and 11%
same,Population Membrane Permeable-Phenotype (%),[7],3% and 2%
same,Population Mitochondria Different-Phenotype (%),[7],37% and 32%
same,Population Mitotic Cells (%),[7],47% and 34%
same,Population Normal (%),[7],89% and 88%
same,Population Pyknosed Nuclei (%),[7],8%
same,Population Tubulin-Different-Phenotype (%),[7],79% and 75%
same,Total Cell Count,[7],466 and 581
same,Population Apoptotic (%),[4],26% and 29%
same,Population Fragmented Nuclei (%),[4],3% and 4%
same,Population Healthy Nuclei (%),[4],89%
same,Population Hoechst High Intensity Objects (%),[4],6%
same,Population Membrane Permeable-Phenotype (%),[4],5% and 3%
same,Population Mitochondria Different-Phenotype (%),[4],5% and 4%
same,Population Mitotic Cells (%),[4],73% and 70%
same,Population Normal (%),[4],93%
same,Population Pyknosed Nuclei (%),[4],7% and 6%
same,Population Tubulin-Different-Phenotype (%),[4],31% and 30%
same,Total Cell Count,[4],950 and 963
same,Population Apoptotic (%),[8],43% and 66%
same,Population Fragmented Nuclei (%),[8],3% and 4%
same,Population Healthy Nuclei (%),[8],92% and 90%
same,Population Hoechst High Intensity Objects (%),[8],7% and 14%
same,Population Membrane Permeable-Phenotype (%),[8],6% and 3%
same,Population Mitochondria Different-Phenotype (%),[8],32% and 35%
same,Population Mitotic Cells (%),[8],56% and 33%
same,Population Normal (%),[8],92% and 85%
same,Population Pyknosed Nuclei (%),[8],4% and 5%
same,Population Tubulin-Different-Phenotype (%),[8],79% and 83%
same,Total Cell Count,[8],546 and 605
same,Population Apoptotic (%),[6],14% and 10%
same,Population Fragmented Nuclei (%),[6],11% and 8%
same,Population Healthy Nuclei (%),[6],86% and 87%
same,Population Hoechst High Intensity Objects (%),[6],9% and 8%
same,Population Membrane Permeable-Phenotype (%),[6],5% and 3%
same,Population Mitochondria Different-Phenotype (%),[6],0%
same,Population Mitotic Cells (%),[6],85% and 89%
same,Population Normal (%),[6],90% and 91%
same,Population Pyknosed Nuclei (%),[6],2% and 3%
same,Population Tubulin-Different-Phenotype (%),[6],15% and 17%
same,Total Cell Count,[6],2534 and 2133
same,Population Fragmented Nuclei (%),[9],6% and 5%
same,Population Healthy Nuclei (%),[9],89% and 88%
same,Population Hoechst High Intensity Objects (%),[9],6% and 9%
same,Population Membrane Permeable-Phenotype (%),[9],6% and 5%
same,Population Mitochondria Different-Phenotype (%),[9],8% and 10%
same,Population Mitotic Cells (%),[9],86% and 42%
same,Population Normal (%),[9],93% and 90%
same,Population Pyknosed Nuclei (%),[9],3% and 5%
same,Population Tubulin-Different-Phenotype (%),[9],52%
same,Total Cell Count,[9],814 and 883
